# RGS4 pot: RGS4 potentiators or activators, primary screen, cell-based, HEK293 M3R inducible RGS4, calcium flux; carbachol calcium flux Fluo4; stronger effect = lower value; B-score at 10 µM; 310,000 tested, 0.92% active;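 active means B-score of the integrated calcium signal more than 4 SD below the library mean, with starting fluorescence not abnormally high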;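 further: negative B-score means reduced calcium response which marks RGS4 activation or potentiation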
#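 Material: Inducible-RGS4 HEK293 cells carrying M3 receptor; also added: carbachol at ECmax as muscarinic agonist stimulus; incubation: compound preincubation 20 min at room temperature before agonist; signal: Fluo4-AM (2 µM) calcium-flux fluorescence, kinetic read; measure: integrated calcium ratio converted to B score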
# RGS4 block: RGS4 inhibitors, primary screen, cell-based, HEK293 M3R inducible RGS4, calcium flux; Fluo-4 calcium flux; stronger effect = higher value; triggered by carbachol at its EC20; Regulator of G-protein signaling 4 (Homo sapiens), P49798; 310,000 tested, 0.45% active; B-score at 10 µM;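 active means B-score, a plate-corrected calcium signal, over three deviations above library mean, with baseline fluorescence within five deviations of library mean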;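 further: RGS4 expression induced by doxycycline in cells with stable M3 receptor; B-score is computed from the integrated fluorescence ratio over baseline after carbachol; higher B-score means a larger calcium signal and so more RGS4 inhibition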
# Target sequence (P49798 whole entry, looked up): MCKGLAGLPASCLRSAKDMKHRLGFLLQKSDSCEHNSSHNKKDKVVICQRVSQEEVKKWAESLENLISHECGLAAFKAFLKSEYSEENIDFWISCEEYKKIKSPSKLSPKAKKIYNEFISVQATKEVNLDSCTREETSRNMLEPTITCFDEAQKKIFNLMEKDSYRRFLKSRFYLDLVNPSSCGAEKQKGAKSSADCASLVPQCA
# MrgX1 agonist: agonists of human MrgX1 receptor, primary screen, HEK293 cells, Fluo-4 calcium flux | Mas-related G-protein coupled receptor member X1 (Homo sapiens), Q96LB2 | Fluo-4 calcium fluorescence, agonist mode; stronger effect = higher value | B-score at 10 µM | 310,000 tested, 0.44% active;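 active means calcium response B-score plate-corrected fluorescence ratio at least 3 library SD, with starting fluorescence B-score inside 5 SD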
# Target sequence (Q96LB2 whole entry, looked up): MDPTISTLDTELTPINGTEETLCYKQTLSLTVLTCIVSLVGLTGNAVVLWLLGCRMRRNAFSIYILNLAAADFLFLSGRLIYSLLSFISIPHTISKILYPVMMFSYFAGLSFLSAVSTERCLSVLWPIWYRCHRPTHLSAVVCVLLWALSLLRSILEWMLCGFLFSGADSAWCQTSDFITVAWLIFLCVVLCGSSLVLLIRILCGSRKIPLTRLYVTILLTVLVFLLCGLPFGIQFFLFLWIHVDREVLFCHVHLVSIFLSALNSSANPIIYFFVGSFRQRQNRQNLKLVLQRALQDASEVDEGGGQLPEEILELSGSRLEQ
#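 Assay system: stable human MrgX1 HEK293 cell line. Quantity: 15,000 cells per well. Schedule: cells plated overnight, dye loaded 0.5 h 37 °C, 0.5 h room temperature. Detection: Fluo-4 NW calcium-flux fluorescence, kinetic read. Read-out basis: peak-minus-minimum fluorescence over baseline, converted to B scores. Control set: positive and negative control wells on each plate.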
# MrgX1 allo act: positive allosteric modulators of MrgX1, primary screen, HEK293 cells, Fluo-4 calcium flux | FDSS; stronger effect = higher value | AID 588675, 2011 | 310,000 tested, 0.63% active | B-score at 10 µM | Mas-related G-protein coupled receptor member X1 (Homo sapiens), Q96LB2;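 active means plate-corrected calcium response at least 3 library SD above typical, normal starting fluorescence, not activating the receptor alone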;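 further: compound read alongside a low EC10 to EC30 dose of BAM8-22 agonist; peak minus trough fluorescence over baseline measured at the second addition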
# MrgX1 antagonist: antagonists of human MrgX1 receptor, primary screen, HEK293 cells, Fluo-4 calcium flux; B-score at 10 µM; AID 588676, 2011; BAM8-22 antagonism; stronger effect = lower value; Mas-related G-protein coupled receptor member X1 (Homo sapiens), Q96LB2; 310,000 tested, 1.3% active;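 active means calcium-response B-score plate-corrected more than 3 library SD below zero, starting fluorescence within 5 deviations, no agonist response on first addition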;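 further: peak minus trough fluorescence over baseline after final BAM8-22 challenge near maximal dose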
# MrgX1 PAM conf: MrgX1 positive allosteric modulators, duplicate retest, confirmation, HEK293 cells, Fluo-4 calcium flux. 1,200 tested, 13% active. AID 602413, 2012. shares compounds with MrgX1 allo act. Fluo-4 calcium fluorescence, FDSS. activation (ratio percentage), % at 10 µM;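 active means ratio at least 3 SD above the weak peptide control, stable starting fluorescence, no direct agonism earlier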;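 further: compound followed by low BAM8-22 agonist challenge near EC20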
# MrgX1 antag conf: MrgX1 receptor antagonists, duplicate retest, confirmation, HEK293 cells, Fluo-4 calcium flux. shares compounds with MrgX1 antagonist. BAM8-22 calcium flux; stronger effect = lower value. remaining BAM8-22 calcium response % of control (stronger effect = lower value), % at 10 µM. 2,300 tested, 19% active;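 active means remaining agonist calcium response no higher than 100% minus 3 SD of agonist-only control wells, with starting fluorescence near control levels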;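 further: agonist BAM8-22 given at a near maximal EC90 to ECmax level; peak minus minimum fluorescence divided by baseline after agonist addition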
# HEK293 Ca flux: nonspecific calcium signal in parental HEK293, confirmation, counter-screen for MrgX1 antagonist project, parental HEK293 cells, Fluo-4 calcium flux; shares compounds with MrgX1 antagonist; Fluo-4 calcium fluorescence, FDSS; fluorescence ratio F(max-min)/F0 at 10 µM; 4,000 tested, 2% active; AID 624111, 2012;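 active means duplicate-averaged calcium fluorescence ratio at least three times the standard deviation of buffer wells, a nonspecific response in parental cells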
# HEK293 Ca counter: calcium response in parental HEK293 cells, primary screen, counter-screen for MrgX1 allosteric activator project, cell-based, Fluo-4 calcium flux, duplicate; shares compounds with MrgX1 antagonist; Fluo-4 fluorescence ratio; stronger effect = higher value; fluorescence ratio F(max-min)/F0 at 10 µM; 4,000 tested, 0.4% active; AID 624114, 2012;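 active means calcium fluorescence ratio, averaged over duplicates, at least 3 SD of the buffer-well ratio, meaning a nonspecific response in receptor-free cells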;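 further: untransfected parental HEK293 lacking MrgX1 used as counterscreen for MrgX1 allosteric activators; fluorescence change taken during the second addition on a kinetic imager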
# HEK293 Ca cntr2: calcium response in parental HEK293 cells, primary screen, counter-screen for MrgX1 agonist project, cell-based, Fluo-4 calcium flux, duplicate, agonist mode | shares compounds with MrgX1 antagonist | Fluo-4 calcium fluorescence (FDSS); stronger effect = higher value | fluorescence ratio F(max-min)/F0 at 10 µM | 4,000 tested, 8.7% active | AID 624115, 2012;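 active means calcium fluorescence ratio at least three times the spread of buffer wells, meaning a non-specific response in parental cells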
# Numbers stand for hits; i = inactive; nt = no result given. An excerpt weighted towards active compounds, which were near 3.5% of everything screened.
SMILES,RGS4 pot,RGS4 block,MrgX1 agonist,MrgX1 allo act,MrgX1 antagonist,MrgX1 PAM conf,HEK293 Ca flux,HEK293 Ca counter,HEK293 Ca cntr2,others
O=C(Nc1cc(C(F)(F)F)ccc1N1CCOCC1)C1Cc2ccccc2CN1C(=O)c1ccco1 (configuration not stated),i,i,i,i,i,nt,nt,nt,nt,
Nc1ccc2c(c1)Oc1ccccc1C=C2,i,i,i,12,i,i,i,i,46,
Cc1cc(C)n(-c2nnc(C)n2/N=C/c2ccccc2O)n1,i,i,i,i,i,nt,nt,nt,nt,
CCCc1cc(C(=O)NNC(=S)NC2CCCCC2)cs1,i,i,i,i,i,nt,nt,nt,nt,
O=C(OCC(=O)N1CCC(Cc2ccccc2)CC1)c1ccc[nH]c1=O,i,i,i,i,i,nt,nt,nt,nt,
CCN(CC)S(=O)(=O)c1ccc2nc(SC)sc2c1,i,i,i,12.8,i,i,i,i,i,
COc1cccc(CNc2ccc(Br)cn2)c1O,i,i,i,11.7,i,i,i,i,i,
COc1ccc(N(C)S(=O)(=O)c2ccc3c(c2)NC(=O)CO3)c(OC)c1,i,i,i,7,i,i,i,i,i,
Nc1cc(Cl)ccc1Oc1ccccc1,i,i,i,20,i,i,i,i,i,
COc1cccc(-c2ccc(NC(=O)C3CCCN(Cc4ccc(CO)o4)C3)cc2)c1 (configuration not stated),i,i,i,i,i,nt,nt,nt,nt,
O=C(CCC1CCN(Cc2ccccc2O)CC1)NC1CC1,i,i,i,8.11,i,i,i,i,i,
CCCCOCCCN1CC(=O)N2C(C)c3[nH]c4ccccc4c3C[C@H]2C1=O (some centres not stated),i,i,i,7.5,i,i,i,i,i,
Cc1cc(C(=O)Nc2ccc(S(=O)(=O)Nc3nccs3)cc2)c(C)o1,i,i,i,i,i,nt,nt,nt,nt,
Cc1ccc(NC(=O)[C@@H]2CCC(=O)N2C2OC(=O)c3ccccc32)cc1Cl (some centres not stated),i,i,i,i,i,nt,nt,nt,nt,
Cc1cc(C)c(S(=O)(=O)NCCc2ccccc2)c(C)c1,i,i,i,9.71,i,i,i,i,i,
O=C(O)c1ccc2nc(-c3ccccc3)c(-c3ccccc3)nc2c1,i,i,i,i,i,nt,nt,nt,nt,
CCOc1ccc(C(=O)Nc2ccc(C(=O)N3CCOCC3)cc2)c(OCC)c1,i,i,i,i,i,nt,nt,nt,nt,
FC(F)Sc1ccc(NC(=S)NC2CCCC2)cc1,i,i,i,6.8,i,i,i,i,i,
CCc1ccc(CNC(=O)c2cc3c(C)nc4ccccc4c3o2)cc1,i,i,i,i,i,nt,nt,nt,nt,
CCCCn1c(SCC(=O)Nc2cc(C)on2)nnc1-c1cccs1,i,i,i,6.8,i,i,i,i,i,
